# Measurements taken from PMC10405366 (Molecular pharmaceutics, 2023).
# Key:
# [1] = system: female athymic nude (nu/nu) mice; assay: Tolerability study: hematology; type: in vivo, mouse
# In short: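 Athymic nude mice (n = 5 per group) received test compound or the Tween80:Captex200:saline vehicle IP every 2 days for 14 days. About 2–4 h after the last dose, mice were killed with CO2 and blood was drawn by cardiac puncture. Complete blood counts and serum chemistry were run by a pathology core. Values are given as means ± SD, n = 3–5.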
# [2] = Stability in mouse plasma lithium heparin and QC extracts; type: in vitro ADME
# [3] = Stability in Tween80:Captex200P:0.9% saline formulation; type: physicochemical
# In short: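 The dried succinate was taken up in Tween 80:Captex 200P at 1 mg/mL. It was vortexed 30 s, sonicated 30 min and shaken about 16 h at 100 rpm at room temperature. It was then diluted in 0.9% saline to 0.1 mg/mL and serially diluted to 0.05 and 0.025 mg/mL. At 0, 1 and 4 h, aliquots were diluted 20-fold in acetone, with storage at 4 °C in between. Analysis was by UPLC-PDA-HRMS against acetone standards.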
# [4] = cited from earlier work
# [5] = Mouse pharmacokinetics, plasma LC-MS/MS; type: in vivo; conditions: female C57BL/6 mice
# [6] = system: OVCAR8-RFP cells xenografted IP; assay: OVCAR8-RFP IP xenograft; type: in vivo, mouse
# [7] = system: OVCAR4; assay: Cell viability assay; type: cell-based, human
# In short: (§1)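 RPMI1640 (OVCAR3, OVCAR4, MDA-MB-435) or DMEM (OVCAR8, MDA-MB-231) was used, with 10% FBS and penicillin/streptomycin. Cells were STR-validated and kept below 20 passages. Cells were plated at 5000 per well overnight, then given test compound at final 0.95–250 nM (nine levels, 0.5% DMSO) for 72 h at 37 °C. Viability was read by CellTiter-Blue absorbance, and IC50 was taken relative to DMSO. Paclitaxel (0.39–100 nM) was the control, with three biological replicates.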
# [8] = system: OVCAR8; assay: Cell viability assay; type: cell-based, human
# In short: as §1
# [9] = 0.114 mg/kg IP every 2 days, 14 days
# [10] = 0.285 mg/kg IP every 2 days, 14 days
# [11] = 1.14 mg/kg IP every 2 days, removed at 8 days
# [12] = 0.10 mg/kg IP every 2 days, 14 days
# [13] = 0.25 mg/kg IP every 2 days, 14 days
# [14] = 1.00 mg/kg IP every 2 days, removed at 8 days
compound,measurement,setting,value
CN1C(=O)[C@]23SS[C@@]1(C)C(=O)N2[C@H]1Nc2ccccc2[C@@]1([C@@]12c4ccccc4N[C@@H]1N1C(=O)[C@]4(C)SS[C@]1(C(=O)N4C)[C@H]2OC(=O)CCC(=O)O)[C@@H]3O [verticillin A succinate],MCH,[1]; [9],14.6 ± 0.2 pg
same,MCHC,[1]; [9],32.8 ± 0.6 g/dL
same,MCV,[1]; [9],44.4 ± 1.2 fL
same,MPV,[1]; [9],7.9 ± 0.2 fL
same,PCT,[1]; [9],0.754 ± 0.093%
same,PDW,[1]; [9],47.5 ± 2.5%
same,RBC,[1]; [9],8.95 ± 0.15 M/μL
same,RDW,[1]; [9],13.9 ± 0.4%
same,Reticulocyte #,[1]; [9],11.3 ± 12.9 K/μL
same,WBC #,[1]; [9],6.52 ± 1.73 K/μL
same,basophil #,[1]; [9],0.01 ± 0.01 K/μL
same,eosinophil #,[1]; [9],0.01 ± 0.01 K/μL
same,hematocrit,[1]; [9],39.7 ± 1.4%
same,hemoglobin,[1]; [9],13.0 ± 0.2 g/dL
same,lymphocyte #,[1]; [9],3.81 ± 1.09 K/μL
same,monocyte #,[1]; [9],0.36 ± 0.10 K/μL
same,neutrophil #,[1]; [9],2.33 ± 0.63 K/μL
same,nucleated RBCs #,[1]; [9],0 ± 0 K/μL
same,platelet #,[1]; [9],954 ± 118 K/μL
same,reticulocyte,[1]; [9],0.13 ± 0.14%
same,MCH,[1]; [10],14.7 ± 0.2 pg
same,MCHC,[1]; [10],32.9 ± 0.8 g/dL
same,MCV,[1]; [10],44.7 ± 0.9 fL
same,MPV,[1]; [10],7.7 ± 0.07 fL
same,PCT,[1]; [10],0.722 ± 0.072%
same,PDW,[1]; [10],48.2 ± 2.2%
same,RBC,[1]; [10],9.15 ± 0.22 M/μL
same,RDW,[1]; [10],14.1 ± 0.6%
same,Reticulocyte #,[1]; [10],6.3 ± 13.7 K/μL
same,WBC #,[1]; [10],5.99 ± 1.11 K/μL
same,basophil #,[1]; [10],0.01 ± 0.01 K/μL
same,eosinophil #,[1]; [10],0.02 ± 0.02 K/μL
same,hematocrit,[1]; [10],40.9 ± 1.2%
same,hemoglobin,[1]; [10],13.5 ± 1.8 g/dL
same,lymphocyte #,[1]; [10],3.12 ± 1.25 K/μL
same,monocyte #,[1]; [10],0.20 ± 0.08 K/μL
same,neutrophil #,[1]; [10],2.64 ± 0.54 K/μL
same,nucleated RBCs #,[1]; [10],0 ± 0 K/μL
same,platelet #,[1]; [10],938 ± 98 K/μL
same,reticulocyte,[1]; [10],0.07 ± 0.15%
same,MCH,[1]; [11],15.3 ± 0.4 pg
same,MCHC,[1]; [11],32.5 ± 1.1 g/dL
same,MCV,[1]; [11],47.2 ± 1.6 fL
same,MPV,[1]; [11],7.4 ± 0.1 fL
same,PCT,[1]; [11],0.701 ± 0.202%
same,PDW,[1]; [11],51.5 ± 1.4%
same,RBC,[1]; [11],9.49 ± 0.49 M/μL
same,RDW,[1]; [11],15.1 ± 0.2%
same,Reticulocyte #,[1]; [11],0 ± 0 K/μL
same,WBC #,[1]; [11],6.80 ± 1.14 K/μL
same,basophil #,[1]; [11],0.07 ± 0.10 K/μL
same,eosinophil #,[1]; [11],0.10 ± 0.16 K/μL
same,hematocrit,[1]; [11],44.7 ± 2.7%
same,hemoglobin,[1]; [11],14.5 ± 0.42 g/dL
same,lymphocyte #,[1]; [11],2.19 ± 0.61 K/μL
same,monocyte #,[1]; [11],0.18 ± 0.04 K/μL
same,neutrophil #,[1]; [11],4.26 ± 0.56 K/μL
same,nucleated RBCs #,[1]; [11],0 ± 0 K/μL
same,platelet #,[1]; [11],947 ± 271 K/μL
same,reticulocyte,[1]; [11],0 ± 0%
same,stability in mouse plasma lithium heparin,[2],poor stability
same,stability of QC extracts,"[2]; 4 °C autosampler, after approximately 19 h",not stable
same,verticillin A succinate levels in formulation,"[3]; 4 h after preparation, stored at 4 °C",below the detection limit (BDL) or NF
same,stability in formulation,"[3]; Tween80:Captex200P:0.9% saline, 0.1, 0.05 and 0.025 mg/mL, degrades almost immediately to verticillin A",not stable
same,verticillin A succinate levels in formulation,"[3]; immediately after preparation, all concentration levels tested",below the quantitation limit (BQL) or not found/detected (NF)
same,solubility,[4],greatly improved solubility
same,plasma concentration,"[5]; IV 0.285 mg/kg, initial PK time points",< 3 nM
CN1C(=O)[C@]23SS[C@@]1(C)C(=O)N2[C@H]1Nc2ccccc2[C@@]1([C@@]12c4ccccc4N[C@@H]1N1C(=O)[C@@]4(C)SS[C@]1(C(=O)N4C)[C@H]2O)[C@@H]3O [verticillin A],MCH,[1]; [12],14.6 ± 0.2 pg
same,MCHC,[1]; [12],32.7 ± 0.7 g/dL
same,MCV,[1]; [12],44.6 ± 0.2 fL
same,MPV,[1]; [12],7.9 ± 0.1 fL
same,PCT,[1]; [12],0.701 ± 0.065%
same,PDW,[1]; [12],47.4 ± 1.9%
same,RBC,[1]; [12],9.89 ± 0.33 M/μL
same,RDW,[1]; [12],13.8 ± 0.5%
same,Reticulocyte #,[1]; [12],0 ± 0 K/μL
same,WBC #,[1]; [12],6.01 ± 1.29 K/μL
same,basophil #,[1]; [12],0.02 ± 0.01 K/μL
same,eosinophil #,[1]; [12],0.02 ± 0.02 K/μL
same,hematocrit,[1]; [12],44.1 ± 1.4%
same,hemoglobin,[1]; [12],14.4 ± 0.3 g/dL
same,lymphocyte #,[1]; [12],3.94 ± 1.16 K/μL
same,monocyte #,[1]; [12],0.37 ± 0.09 K/μL
same,neutrophil #,[1]; [12],1.65 ± 0.15 K/μL
same,nucleated RBCs #,[1]; [12],0 ± 0 K/μL
same,platelet #,[1]; [12],892 ± 74 K/μL
same,reticulocyte,[1]; [12],0 ± 0%
same,MCH,[1]; [13],15.2 ± 0.4 pg
same,MCHC,[1]; [13],32.6 ± 1.2 g/dL
same,MCV,[1]; [13],46.8 ± 1.0 fL
same,MPV,[1]; [13],7.6 ± 1.1 fL
same,PCT,[1]; [13],0.735 ± 0.147%
same,PDW,[1]; [13],48.7 ± 0.8%
same,RBC,[1]; [13],9.28 ± 0.81 M/μL
same,RDW,[1]; [13],14.2 ± 0.4%
same,Reticulocyte #,[1]; [13],8.6 ± 8.3 K/μL
same,WBC #,[1]; [13],4.22 ± 1.68 K/μL
same,basophil #,[1]; [13],0.01 ± 0.01 K/μL
same,eosinophil #,[1]; [13],0.02 ± 0.01 K/μL
same,hematocrit,[1]; [13],43.5 ± 4.0%
same,hemoglobin,[1]; [13],14.2 ± 1.3 g/dL
same,lymphocyte #,[1]; [13],1.72 ± 0.76 K/μL
same,monocyte #,[1]; [13],0.18 ± 0.06 K/μL
same,neutrophil #,[1]; [13],2.30 ± 0.98 K/μL
same,nucleated RBCs #,[1]; [13],0 ± 0 K/μL
same,platelet #,[1]; [13],964 ± 203 K/μL
same,reticulocyte,[1]; [13],0.10 ± 0.09%
same,MCH,[1]; [14],15.4 ± 0.3 pg
same,MCHC,[1]; [14],33.7 ± 0.7 g/dL
same,MCV,[1]; [14],45.5 ± 0.6 fL
same,MPV,[1]; [14],7.7 ± 0.2 fL
same,PCT,[1]; [14],0.815 ± 0.096%
same,PDW,[1]; [14],47.3 ± 1.7%
same,RBC,[1]; [14],9.79 ± 0.75 M/μL
same,RDW,[1]; [14],16.2 ± 0.9%
same,Reticulocyte #,[1]; [14],0 ± 0 K/μL
same,WBC #,[1]; [14],5.97 ± 1.67 K/μL
same,basophil #,[1]; [14],0.01 ± 0.01 K/μL
same,eosinophil #,[1]; [14],0.03 ± 0.01 K/μL
same,hematocrit,[1]; [14],44.6 ± 3.4%
same,hemoglobin,[1]; [14],15.0 ± 1.0 g/dL
same,lymphocyte #,[1]; [14],1.63 ± 1.19 K/μL
same,monocyte #,[1]; [14],0.21 ± 0.29 K/μL
same,neutrophil #,[1]; [14],4.09 ± 1.30 K/μL
same,nucleated RBCs #,[1]; [14],0 ± 0 K/μL
same,platelet #,[1]; [14],1057 ± 146 K/μL
same,reticulocyte,[1]; [14],0 ± 0%
same,liver and organ gross morphology,[6]; 0.25 mg/kg in DMSO twice weekly for four weeks,did not demonstrate changes in liver morphology
same,tumor burden,"[6]; 0.25 mg/kg twice weekly for four weeks, compared to DMSO",reduced
same,plasma concentration,"[5]; IP 0.25 mg/kg, most results just above the lower limit",1 to 1000 nM
same,plasma concentration,"[5]; IV 0.25 mg/kg, most results just above the lower limit",1 to 1000 nM
same,plasma concentration,"[5]; oral gavage 2.5 mg/kg, linear range 1–1000 nM",BLOQ
same,cytotoxic activity,[7],nanomolar cytotoxic activity
same,cytotoxic activity,[8],nanomolar cytotoxic activity
